Reference: ChEMBL document CHEMBL2413060, “Synthesis, biological evaluation and molecular docking studies of some pyrimidine derivatives” (2013)

Assays:
Type in all cases: functional
[1] = tested on: Staphylococcus aureus; assay: Antibacterial activity against Staphylococcus aureus ATCC 6538P assessed as diameter of inhibition zone at 1 mg/ml after 24 hrs by cup diffusion method (reference value: 15 mm); conditions: read-out: DIZ
[2] = tested on: MDA-MB-435; assay: Cytotoxicity against human MDA-MB-435 cells
Summary of the method: (§1)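 Five-dose in vitro screen on the full sixty human tumour cell line panel. Three response parameters derived per cell line: GI50, TGI and LC50, given in μM.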

[3] = tested on: U-251; assay: Cytotoxicity against human U251 cells
Summary of the method: (§2)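 Five-dose in vitro screen across the full sixty-cell human tumour line panel. Three response parameters were derived from the dose-response data: GI50, TGI and LC50, expressed in μM/l.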

[4] = tested on: DU-145; assay: Cytotoxicity against human DU145 cells
[5] = tested on: SK-OV-3; assay: Cytotoxicity against human SKOV3 cells; summary of the method: as §1
[6] = tested on: MDA-MB-468; assay: Cytotoxicity against human MDA-MB-468 cells; summary of the method: as §1
[7] = Cytotoxicity against human EKVX cells
[8] = tested on: SF-295; assay: Cytotoxicity against human SF295 cells assessed as growth inhibition at 10 uM; conditions: read-out: GI
Summary of the method: (§3)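 Single-dose screen on human tumour cell lines. Growth of treated cells is expressed as percent of untreated growth, plotted as a mean graph, and reported as percent growth inhibition.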

[9] = tested on: A498; assay: Cytotoxicity against human A498 cells assessed as growth inhibition at 10 uM; conditions: read-out: GI
[10] = tested on: NCI-H322M; assay: Cytotoxicity against human NCI-H322M cells; summary of the method: as §1
[11] = tested on: HCT-15; assay: Cytotoxicity against human HCT15 cells
[12] = tested on: SR; assay: Cytotoxicity against human SR cells; summary of the method: as §1
[13] = tested on: OVCAR-5; assay: Cytotoxicity against human OVCAR5 cells; summary of the method: as §1
[14] = tested on: M14; assay: Cytotoxicity against human M14 cells
[15] = tested on: RPMI-8226; assay: Cytotoxicity against human RPMI8226 cells; summary of the method: as §1
[16] = tested on: IGROV-1; assay: Cytotoxicity against human IGROV1 cells
[17] = tested on: OVCAR-3; assay: Cytotoxicity against human OVCAR3 cells; summary of the method: as §1
[18] = tested on: SW-620; assay: Cytotoxicity against human SW620 cells; summary of the method: as §1
[19] = tested on: SNB-75; assay: Cytotoxicity against human SNB75 cells assessed as growth inhibition at 10 uM; conditions: read-out: GI; summary of the method: as §3
[20] = tested on: HT-29; assay: Cytotoxicity against human HT-29 cells
[21] = tested on: SK-OV-3; assay: Cytotoxicity against human SKOV3 cells assessed as growth inhibition at 10 uM; conditions: read-out: GI; summary of the method: as §3
[22] = tested on: HCT-116; assay: Cytotoxicity against human HCT116 cells
[23] = tested on: RXF 393; assay: Cytotoxicity against human RXF393 cells assessed as growth inhibition at 10 uM; conditions: read-out: GI; summary of the method: as §3
[24] = tested on: IGROV-1; assay: Cytotoxicity against human IGROV1 cells assessed as growth inhibition at 10 uM; conditions: read-out: GI
[25] = tested on: OVCAR-4; assay: Cytotoxicity against human OVCAR4 cells; summary of the method: as §1
[26] = tested on: 786-0; assay: Cytotoxicity against human 786-0 cells
[27] = tested on: CAKI-1; assay: Cytotoxicity against human Caki1 cells
[28] = tested on: Hs-578T; assay: Cytotoxicity against human Hs578T cells assessed as growth inhibition at 10 uM; conditions: read-out: GI
[29] = tested on: Pseudomonas aeruginosa; assay: Antibacterial activity against Pseudomonas aeruginosa ATCC 9027 assessed as diameter of inhibition zone at 1 mg/ml after 24 hrs by cup diffusion method (reference value: 16 mm); conditions: ATCC 9027, 24 h, read-out: DIZ
[30] = tested on: PC-3; assay: Cytotoxicity against human PC3 cells; summary of the method: as §1
[31] = tested on: HOP-62; assay: Cytotoxicity against human HOP62 cells
[32] = tested on: SNB-75; assay: Cytotoxicity against human SNB75 cells; summary of the method: as §1
[33] = tested on: MDA-MB-231; assay: Cytotoxicity against human MDA-MB-231 cells; summary of the method: as §1
[34] = tested on: NCI-H23; assay: Cytotoxicity against human NCI-H23 cells; summary of the method: as §1
[35] = tested on: UACC-62; assay: Cytotoxicity against human UACC62 cells; summary of the method: as §2
[36] = tested on: HOP-92; assay: Cytotoxicity against human HOP92 cells
[37] = tested on: MDA-MB-468; assay: Cytotoxicity against human MDA-MB-468 cells assessed as growth inhibition at 10 uM; conditions: read-out: GI; summary of the method: as §3
[38] = tested on: HOP-62; assay: Cytotoxicity against human HOP62 cells assessed as growth inhibition at 10 uM; conditions: read-out: GI
[39] = tested on: UO-31; assay: Cytotoxicity against human UO31 cells assessed as growth inhibition at 10 uM; conditions: read-out: GI
Summary of the method: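 Single-dose screen in a sixty-cell human tumour line panel; percent growth of treated cells relative to untreated was read and reported as percentage growth inhibition, shown as a mean graph. Compounds meeting the threshold inhibition criteria went on to five-dose testing.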

[40] = tested on: LOX IMVI; assay: Cytotoxicity against human LOXIMVI cells
[41] = read-out: LC50 (the source's name)

N#Cc1c(-c2ccccc2)nc(SCC2CO2)nc1N1CCOCC1 (stereo unspecified)
zone of inhibition at 1000 µg/mL [1]: 15 mm
GI50 [2]: 6.71 µM
TGI [2]: > 100 µM
CC50 [2, 41]: > 100 µM
GI50 [3]: 22.1 µM
TGI [3]: > 100 µM
CC50 [3, 41]: > 100 µM
GI50 [4]: 13.4 µM
TGI [4]: > 100 µM
CC50 [4, 41]: > 100 µM
GI50 [5]: 14.1 µM
TGI [5]: 75.2 µM
CC50 [5, 41]: > 100 µM
GI50 [6]: 4.82 µM
TGI [6]: > 100 µM
CC50 [6, 41]: > 100 µM
GI50 [7]: 3.65 µM
TGI [7]: > 100 µM
CC50 [7, 41]: > 100 µM
inhibition of growth at 10 µM [8]: 90.9%
inhibition of growth at 10 µM [9]: 115%
GI50 [10]: 8.31 µM
TGI [10]: > 100 µM
CC50 [10, 41]: > 100 µM
GI50 [11]: 4.06 µM
TGI [11]: > 100 µM
CC50 [11, 41]: > 100 µM
GI50 [12]: 33.3 µM
TGI [12]: > 100 µM
CC50 [12, 41]: > 100 µM
GI50 [13]: 1.7 µM
TGI [13]: > 100 µM
CC50 [13, 41]: > 100 µM
GI50 [14]: 11.9 µM
TGI [14]: > 100 µM
CC50 [14, 41]: > 100 µM
GI50 [15]: 14.1 µM
TGI [15]: 91.8 µM
CC50 [15, 41]: > 100 µM
GI50 [16]: 1.79 µM
TGI [16]: 23.3 µM
CC50 [16, 41]: > 100 µM
GI50 [17]: 4.19 µM
TGI [17]: 47.8 µM
CC50 [17, 41]: > 100 µM
GI50 [18]: 25 µM
TGI [18]: > 100 µM
CC50 [18, 41]: > 100 µM
inhibition of growth at 10 µM [19]: 65.9%
GI50 [20]: 36.8 µM
TGI [20]: > 100 µM
CC50 [20, 41]: > 100 µM
inhibition of growth at 10 µM [21]: 71.9%
GI50 [22]: 18.4 µM
TGI [22]: > 100 µM
CC50 [22, 41]: > 100 µM
inhibition of growth at 10 µM [23]: 68.5%
inhibition of growth at 10 µM [24]: 61.9%
GI50 [25]: 85.1 µM
TGI [25]: > 100 µM
CC50 [25, 41]: > 100 µM
GI50 [26]: 2.7 µM
TGI [26]: 21.3 µM
CC50 [26, 41]: > 100 µM
GI50 [27]: 0.635 µM
TGI [27]: 31.4 µM
CC50 [27, 41]: > 100 µM
inhibition of growth at 10 µM [28]: 50%
zone of inhibition at 1000 µg/mL [29]: 17 mm
GI50 [30]: 22.1 µM
TGI [30]: > 100 µM
CC50 [30, 41]: > 100 µM
GI50 [31]: 4.34 µM
TGI [31]: 75.3 µM
CC50 [31, 41]: > 100 µM
GI50 [32]: 2.15 µM
TGI [32]: 68.2 µM
CC50 [32, 41]: > 100 µM
GI50 [33]: 10 µM
TGI [33]: > 100 µM
CC50 [33, 41]: > 100 µM
GI50 [34]: 4.48 µM
TGI [34]: > 100 µM
CC50 [34, 41]: > 100 µM
GI50 [35]: 3.12 µM
TGI [35]: 75.5 µM
CC50 [35, 41]: > 100 µM
GI50 [36]: 2.44 µM
TGI [36]: 8.7 µM
CC50 [36, 41]: > 100 µM
inhibition of growth at 10 µM [37]: 44.1%
inhibition of growth at 10 µM [38]: 45.7%
inhibition of growth at 10 µM [39]: 70.5%
GI50 [40]: 6.48 µM
TGI [40]: > 100 µM
CC50 [40, 41]: > 100 µM
